Results on two molecules are retold here after ChEMBL document CHEMBL3588793, “Small molecule inhibitors of HIVgp41 N-heptad repeat trimer formation” (Bioorg Med Chem Lett, 2015).

The source made the active and inactive calls. No cut-off for these calls is given here.

Data set [1] relates to Human immunodeficiency virus. Briefly: Inhibition of HIVgp41 activity assessed as fluorescence intensity at 800 uM by FRET assay relative to 40 uM bithionol.
The nature of data set [2]: Cytotoxicity against human TZM-bl cells at 100 uM. The class given is cell-based. The method, boiled down:
(§1)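 TZM-bl target cells (2.5×10^4/well) were seeded; 24 h later HL2/3 effector cells (5.0×10^4/well, […]) were added together with compound diluted in DMSO to a final 100 µM. After 6 h, Tat-driven LTR-luciferase luminescence (fusion) and cell viability were read in a combined reporter/viability kit. Six replicates; ANOVA with Tukey post hoc test against untreated co-culture.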

Data set [3] deals with HL2/3. Put plainly: Inhibition of HIV gp41 activity assessed as inhibition of TZM-bl and HL2/3 cell fusion at 100 uM after 6 hrs by luciferase reporter assay. The class given is cell-based. Particulars: Human immunodeficiency virus. The method, boiled down:
as §1
For orientation: A reporter such as luciferase makes a cellular process visible.

A short description of data set [4]: Inhibition of HIVgp41 activity assessed as inhibition of TZM-bl and HL2/3 cell fusion after 6 hrs by luciferase reporter assay. The class given is cell-based. Particulars: Human immunodeficiency virus 1, HL2/3, 6 h. The method, boiled down:
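Dose-response runs of the TZM-bl/HL2/3 co-culture luciferase fusion assay over a range of concentrations. Viability signal was scaled to the maximal signal (fraction of maximal proliferation). Each well's fusion luminescence was divided by that fraction, background was subtracted, and values were normalized to fraction of maximal effect. IC50 was taken from curve fitting.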

A short description of data set [5]: Cytotoxicity against human HL2/3 cells at 100 uM. The class given is cell-based. The conditions noted are these: hl2/3, 100 µM. The method, boiled down: as §1

Regarding `COc1ccc(-c2cc(C(=O)NCc3ccc(Cl)cc3)n[nH]2)cc1S(=O)(=O)N1CCOCC1`, the result in data set [1] was inactive. Also, the Activity result in data set [2] and in data set [5] was “Non-toxic” in each case. Besides, in data set [3], the outcome was Active. In addition, the IC50 – broadly, the concentration needed to halve the response being measured – in data set [4] amounted to 58.6 µM.

As for `CCn1c(SCC(=O)N/N=C/c2cccc(Oc3ccccc3)c2)nnc1-c1ccc(OC)cc1`, the result in data set [1] was inactive. In addition, the Activity entry in data set [2] and in data set [5] was “Non-toxic” each time. Further, the result in data set [3] was Active. The IC50 in data set [4] stood at 56.7 µM.
